High-throughput results (PubChem BioAssay)
HCV core dimer – blocks dimerization of HCV core protein; TR-FRET GST/Flag-core106 dimerization, 1536-well; inhibition, % at 5 µM; 300,000 compounds, 0.33% hits; AID 1899;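 active = inhibition above the mean of all tested compounds plus 3 SD, set per screening campaign, cut at about 45% in these data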
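Material: Tagged HCV core106 pair (GST and Flag) | Amount: GST-core106 13.5 nM, Flag-core106 17 nM | Medium: KF-containing HEPES buffer, pH 7.45, DTT, CHAPS, BSA | Reagent: Eu donor and XL665 acceptor anti-tag antibodies | Schedule: 4 h at 22.5 °C | Technique: Time-resolved FRET, ex 340 nm, em 617 and 671 nm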
HSF1 inh – HSF1 inhibition; NIH3T3-HGL HSE-luciferase, MG132-induced, luminescence 8 h; stronger effect = lower value; activity change, negative = inhibition, % at 7.5 µM (by protocol); 300,000 compounds, 0.77% hits; AID 2098;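 active = more than half of replicate wells show activity change below -50%, luminescence cut by over half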;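 also: luciferase reports HSF-1 transcriptional activity via heat shock element; 0% = median of DMSO wells and -100% = zero luminescence signal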
NS3 helicase inh – inhibitors of Hepatitis C virus NS3 helicase. NS3 helicase DNA unwinding, Cy5 molecular beacon fluorescence. inhibition, % at 10.9 µM. 290,000 compounds, 0.56% hits;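 active = inhibition above the mean of all tested compounds plus 3 SD, set per campaign, cut at about 35% in these data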;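 also: 0% = DMSO wells and 100% = thioflavine S control wells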
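System: HCV NS3 helicase fragment; control set: DMSO and thioflavine S; technique: Cy5 fluorescence at 0 and 60 min, beacon hairpin quenching; reagent: beacon DNA duplex substrate plus ATP; replicates: singlicate; schedule: 1 h reaction at 25 °C, ATP-initiated; medium: MOPS buffer pH 6.5 with MgCl2, DTT, Tween20, BSA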
HSF-1 act – increases HSF-1 driven luciferase reporter signal | NIH3T3-HGL HSF-1 luciferase reporter, MG132, 8 h; 100% = twice DMSO control signal | activation, % at 9 µM | 300,000 compounds, 1.7% hits;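 active = mean replicate activation of at least 50% with a set share of replicates each reaching 50%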;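 also: 0% = median of the neutral control wells and 100% = twice that signal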
DNA FID counter – displaces DNA intercalator in HCV helicase counter-screen | DNA fluorescent intercalator displacement, fluorescence | 290,000 compounds, 0.17% hits | inhibition, % at 7.9 µM; in the data active = inhibition above about 37%;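 also: 0% = vehicle and 100% = reference compound; higher means more ethidium bromide displaced from hairpin DNA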
HSP90 refold inh – inhibitors of HSP90 luciferase refolding in rabbit reticulocyte lysate; inhibition, % at 5.6 µM; luciferase refolding luminescence, 3 h; 290,000 compounds, 0.91% hits;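 active = inhibition above the screen-wide mean plus 3 SD, computed separately per campaign, cut at about 16% in these data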;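 also: 0% = DMSO wells and 100% = 60 µM geldanamycin wells; inhibitors lower the luminescence because luciferase stays unfolded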
Starred values were filed as active, the others as inactive; / = not tested or not shown. A selection: hits, their analogues and other compounds. The true share with any hit is near 3.9%.

SMILES	HCV core dimer	HSF1 inh	NS3 helicase inh	HSF-1 act	DNA FID counter	HSP90 refold inh
Cc1c(O)ccc2c(CC(=O)N[C@@H](Cc3ccc(O)cc3)C(=O)O)cc(=O)oc12	/	-70.0*	2.5	-77.2	-2.2	3.0
CC(NCC(=O)Nc1cc(S(=O)(=O)N2CCOCC2)ccc1Cl)c1ccc(Cl)cc1Cl (centres undefined)	7.2	4.8	/	2.2	/	/
O=C(Sc1cccc2cccnc12)c1ccccc1Br	2.4	137.9	-13.0	207.4*	-18.9	2.0
CC(C)COc1ccc(-c2cc(C(=O)NN)[nH]n2)cc1	-10.2	11.7	11.1	52.1*	-4.3	15.1
Cc1c(C)n(-c2ccccc2)c2ncnc(NCCN(C)C)c12	3.2	-3.9	4.6	12.0	-4.8	-6.7
O=C(NCCN1CCOCC1)c1cccs1	-2.7	5.6	1.2	-2.9	-2.9	2.5
CC(C)[C@H](NC(=O)OC(C)(C)C)c1nnc(SCC(=O)Nc2ccc(Br)cc2)o1	-3.4	31.6	-4.1	84.1*	-22.0	2.8
O=C(N/N=C/c1ccc([N+](=O)[O-])s1)c1ccncc1	-13.8	49.8	2.2	60.5*	7.1	-0.1
CC(=O)N1CSCC1C(=O)NNS(=O)(=O)c1ccccc1 (centres undefined)	1.6	-4.0	-10.0	-4.2	-1.7	-0.1
Cc1cccn2cc(-c3ccccc3)nc12	-3.0	30.3	-1.5	68.6*	3.7	7.5
Cc1nc(C)n(C(C)CNS(=O)(=O)c2ccc(C)c(C)c2)n1 (centres undefined)	-9.7	0.5	-4.4	12.4	-5.8	4.7
CCCCN(C)C(=O)C1CCC(CNS(=O)(=O)c2ccc3c(c2)CC(C)N3C(=O)C2CC2)CC1 (centres undefined)	8.9	14.8	-4.3	60.8*	-52.9	-0.7
Nc1nc(Nc2cccc3ccccc23)nc(C2CCCC2=O)n1 (centres undefined)	0.4	7.3	-0.7	53.5*	-0.8	-3.8
CCOc1ccccc1NC(=S)NC(=O)C1CCCCC1	4.4	-7.8	11.2	-6.2	-23.4	6.2
CCCCN(CC)c1nc(N)c2c(N)nc(OCC)cc2c1C#N	-4.7	22.4	-8.9	57.4*	1.8	3.2
O=C(Nc1cccc(Br)c1)c1ccc(OC2CSC2)cc1	4.6	40.0	-4.5	50.8*	-1.4	1.9
Cc1cc(-c2ccc(C)c(S(=O)(=O)NCCC(C)N3CCCCCC3)c2)on1 (centres undefined)	-6.0	-67.2*	-8.4	-72.8	6.0	0.7
O=C1COc2ccc(C(=O)CSc3nnc(Cc4cccs4)n3-c3ccccc3)cc2N1	8.6	-3.3	2.9	-9.5	-17.8	0.4
CC(=O)Nc1ccc(NC(=O)CSc2ncc(C(=O)Nc3ccc(Cl)cc3)c(=O)n2C)cc1	2.3	46.6	/	48.2	/	/
CC(=O)c1ccc(NC(=O)Nc2cccc(Cl)c2)cc1	-1.1	36.5	0.5	67.5*	4.8	-2.6
COc1ccc(C(=O)CC(=O)C(=O)Nc2cccc([N+](=O)[O-])c2C)cc1	-2.0	18.8	34.0	58.4*	-15.1	-3.8
CCC(=O)NNC(=O)CSc1nnc(-c2ccccc2)c(-c2ccccc2)n1	-10.9	-73.9*	9.4	-78.5	-18.7	1.3
CCOc1ccccc1N1CCN(C(=O)c2ccccc2SCC(=O)N2CCCC2)CC1	0.3	-2.5	0.4	3.4	-51.5	0.5
COc1c(Cl)cnn(-c2ccccc2)c1=O	-8.0	-8.0	-1.3	11.0	-0.4	-2.5
Cc1ccc(/C=N/N=C/c2ccc(C)s2)s1	2.8	36.1	6.3	77.5*	-1.0	0.5
O=C(COC(=O)COc1ccc(Br)cc1)Nc1cccnc1Cl	-0.8	-7.7	-2.3	-14.8	-2.8	-6.4
Cc1ccc(C(=O)N2c3ccccc3CC2C)o1 (centres undefined)	4.0	31.9	-6.2	54.4*	-3.6	-0.8
O=C1/C(=C/c2ccc([N+](=O)[O-])cc2)C=C(c2ccccc2)N1c1ccc(O)cc1	8.5	44.9	-3.8	94.6*	0.3	-1.7
Nc1c(C(=O)Nc2ccccc2Cl)nnn1-c1ccc2c(c1)OCCO2	1.6	36.1	-8.1	57.6*	-4.8	-2.2
Cc1nc2c(cc1C(=O)N/N=C/c1ccc(O)c(O)c1)c(=O)n(C)c(=O)n2C	0.4	-73.0*	4.3	-79.4	-1.5	0.5
